Experimental data taken from ChEMBL document CHEMBL4680064, “Natural product inspired optimization of a selective TRPV6 calcium channel inhibitor” (RSC Med Chem, 2020).
Active and inactive are the calls of the source. The calls are words filed in the database; no cut-off is given here.

Tests used:
HEK293 [1] = assay: Effect on cadmium induced toxicity in wild type human HEK293 cells assessed as cell survival at 1 to 10 uM incubated for 24 hrs by XTT assay; type: functional, cell-based; settings: dose 1-10 µM
How it was run: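 HEK293 wt or HEK-hTRPV6 cells in DMEM with 10% FBS, glutamine, penicillin/streptomycin and non-essential amino acids. Seeded at 1.5 x 10⁴ cells/well and left 24 h, then given CdCl2 at 50 to 0.05 µM with or without test compound at 1.0 or 10 µM; blank was 0.01% DMSO. Incubation 24 h at 37 °C. XTT/PMS read for 2 h at A450−A650, as % viable versus blank. n = 4/concentration, 2 independent experiments.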

[2] = Inhibition of rat L-type calcium channel (diltiazem site) at 10 uM
[3] = Inhibition of SOCE in human MDA-MB-231 cells at 5 uM pretreated for 20 mins followed by Tg addition for 10 mins followed by CaCl2 addition by FLIPR assay; type: cell-based; settings: mda-mb-231, 0.5 h, time 30 min
How it was run: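 MDA-MB-231 cells at 6 x 10⁴ cells/well in phenol-red-free RPMI with 10% FBS, assayed 16 h later. Loaded in nominally Ca²⁺-free buffer with calcium-5 for 40 min at 37 °C. Compound, with GSK-7975A as reference, given for 20 min. After a 50 s baseline, thapsigargin was added and followed for 10 min, then CaCl2 was added. SOCE taken as AUC of the Ca²⁺ entry trace.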

[4] = target: Voltage-gated inwardly rectifying potassium channel KCNH2 (Homo sapiens, UniProt Q12809); assay: Inhibition of human ERG at 10 uM
Chain of Voltage-gated inwardly rectifying potassium channel KCNH2 (Q12809 whole entry): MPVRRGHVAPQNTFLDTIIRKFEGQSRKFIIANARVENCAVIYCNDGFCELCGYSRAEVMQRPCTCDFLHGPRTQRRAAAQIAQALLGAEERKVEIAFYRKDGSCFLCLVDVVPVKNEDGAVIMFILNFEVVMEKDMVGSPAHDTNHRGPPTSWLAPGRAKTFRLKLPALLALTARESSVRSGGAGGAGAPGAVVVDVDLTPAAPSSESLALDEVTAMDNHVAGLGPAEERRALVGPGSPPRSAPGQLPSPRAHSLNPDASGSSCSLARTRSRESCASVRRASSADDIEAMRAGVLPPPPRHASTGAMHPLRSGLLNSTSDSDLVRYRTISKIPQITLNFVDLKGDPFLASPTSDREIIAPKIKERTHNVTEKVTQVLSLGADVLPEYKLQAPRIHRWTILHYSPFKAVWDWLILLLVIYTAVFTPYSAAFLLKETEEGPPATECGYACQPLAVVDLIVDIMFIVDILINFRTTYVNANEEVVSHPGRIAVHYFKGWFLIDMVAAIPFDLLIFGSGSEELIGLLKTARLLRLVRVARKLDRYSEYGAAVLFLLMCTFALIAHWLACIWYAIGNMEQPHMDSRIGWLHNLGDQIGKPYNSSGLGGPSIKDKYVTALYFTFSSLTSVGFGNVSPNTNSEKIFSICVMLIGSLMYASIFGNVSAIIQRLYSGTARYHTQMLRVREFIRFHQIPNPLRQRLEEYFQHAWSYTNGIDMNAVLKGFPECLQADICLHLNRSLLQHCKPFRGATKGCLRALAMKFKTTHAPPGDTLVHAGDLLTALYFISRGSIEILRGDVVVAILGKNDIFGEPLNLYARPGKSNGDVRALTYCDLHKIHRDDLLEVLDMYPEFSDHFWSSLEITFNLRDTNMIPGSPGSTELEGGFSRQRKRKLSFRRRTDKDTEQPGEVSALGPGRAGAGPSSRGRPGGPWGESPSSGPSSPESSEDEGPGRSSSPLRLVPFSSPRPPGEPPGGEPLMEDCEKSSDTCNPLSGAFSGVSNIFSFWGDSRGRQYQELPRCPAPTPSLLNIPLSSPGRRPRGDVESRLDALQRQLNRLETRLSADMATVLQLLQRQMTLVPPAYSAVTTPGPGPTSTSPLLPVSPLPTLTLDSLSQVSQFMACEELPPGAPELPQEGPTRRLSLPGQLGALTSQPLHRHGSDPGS

SK-OV-3 = assay: Antiproliferative activity against human SK-OV-3 cells assessed as cell growth inhibition at 0.4 to 100 uM after 6 days by XTT assay; type: cell-based; settings: human, sk-ov-3, 144 h, 100 µM; dose 0.4-100 µM, time 6 day
HEK293 [5] = assay: Antiproliferative activity against wild type human HEK293 cells assessed as cell growth inhibition at 0.4 to 100 uM after 6 days by XTT assay; type: cell-based; settings: hek293, 144 h, dose 0.4-100 µM, time 6 day
T47D = assay: Cytotoxicity against human T47D cells assessed as induction of cell morphological changes at 100 uM by inverted microscopic analysis; type: cell-based
How it was run: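 T47D cells, cultured and treated as in the 6-day XTT proliferation assay, were photographed for morphology after exposure at 100 μM and compared with control cultures.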

[6] = target: T1, Alpha-1A adrenergic receptor (Homo sapiens, UniProt P35348); assay: Inhibition of human alpha1A adrenergic receptor at 10 uM
T1 sequence (P35348 whole entry): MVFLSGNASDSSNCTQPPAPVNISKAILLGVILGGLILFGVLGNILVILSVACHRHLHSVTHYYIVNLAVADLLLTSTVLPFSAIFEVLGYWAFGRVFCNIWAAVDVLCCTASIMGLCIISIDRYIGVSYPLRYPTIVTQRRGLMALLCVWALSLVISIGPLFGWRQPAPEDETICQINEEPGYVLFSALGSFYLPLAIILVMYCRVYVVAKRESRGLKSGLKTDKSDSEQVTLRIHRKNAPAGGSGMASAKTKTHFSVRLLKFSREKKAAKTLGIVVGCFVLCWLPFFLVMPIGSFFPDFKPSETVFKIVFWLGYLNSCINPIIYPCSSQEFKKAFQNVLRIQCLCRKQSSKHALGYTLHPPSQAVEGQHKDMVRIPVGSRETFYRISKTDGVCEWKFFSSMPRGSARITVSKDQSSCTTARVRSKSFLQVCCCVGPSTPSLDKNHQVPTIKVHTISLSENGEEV

[7] = target: T2, Muscarinic acetylcholine receptor M1 (Homo sapiens, UniProt P11229); assay: Inhibition of human muscarinic M1 receptor at 10 uM
T2 sequence (P11229 whole entry): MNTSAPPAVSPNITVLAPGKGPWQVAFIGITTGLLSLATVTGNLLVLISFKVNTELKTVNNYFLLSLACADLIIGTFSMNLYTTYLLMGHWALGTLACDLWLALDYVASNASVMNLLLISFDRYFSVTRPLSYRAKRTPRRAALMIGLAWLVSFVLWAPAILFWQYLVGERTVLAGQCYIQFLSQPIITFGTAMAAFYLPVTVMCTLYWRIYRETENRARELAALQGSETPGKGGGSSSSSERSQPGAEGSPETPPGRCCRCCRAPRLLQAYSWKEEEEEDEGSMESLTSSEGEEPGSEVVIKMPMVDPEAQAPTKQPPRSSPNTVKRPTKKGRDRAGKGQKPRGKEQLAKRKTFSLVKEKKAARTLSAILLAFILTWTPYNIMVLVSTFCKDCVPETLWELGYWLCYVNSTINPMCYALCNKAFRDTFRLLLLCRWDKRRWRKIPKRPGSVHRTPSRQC

[8] = target: T3, Muscarinic acetylcholine receptor M2 (Homo sapiens, UniProt P08172); assay: Inhibition of human muscarinic M2 receptor at 10 uM
T3 sequence (P08172 whole entry): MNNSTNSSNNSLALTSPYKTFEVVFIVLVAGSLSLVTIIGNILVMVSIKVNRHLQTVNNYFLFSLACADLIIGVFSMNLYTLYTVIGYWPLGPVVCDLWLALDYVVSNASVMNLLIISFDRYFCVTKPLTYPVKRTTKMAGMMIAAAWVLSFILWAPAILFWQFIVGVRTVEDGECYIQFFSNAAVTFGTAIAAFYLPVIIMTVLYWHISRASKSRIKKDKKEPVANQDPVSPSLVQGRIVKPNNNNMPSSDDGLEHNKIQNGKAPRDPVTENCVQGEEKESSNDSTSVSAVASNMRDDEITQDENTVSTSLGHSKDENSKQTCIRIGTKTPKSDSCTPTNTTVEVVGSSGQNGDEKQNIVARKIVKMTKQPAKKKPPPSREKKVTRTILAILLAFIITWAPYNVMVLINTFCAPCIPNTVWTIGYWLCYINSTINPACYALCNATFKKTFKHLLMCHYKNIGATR

Mu-type opioid receptor = Mu-type opioid receptor (Homo sapiens, UniProt P35372); assay: Inhibition of human mu-opioid receptor at 10 uM
Chain of Mu-type opioid receptor (P35372 whole entry): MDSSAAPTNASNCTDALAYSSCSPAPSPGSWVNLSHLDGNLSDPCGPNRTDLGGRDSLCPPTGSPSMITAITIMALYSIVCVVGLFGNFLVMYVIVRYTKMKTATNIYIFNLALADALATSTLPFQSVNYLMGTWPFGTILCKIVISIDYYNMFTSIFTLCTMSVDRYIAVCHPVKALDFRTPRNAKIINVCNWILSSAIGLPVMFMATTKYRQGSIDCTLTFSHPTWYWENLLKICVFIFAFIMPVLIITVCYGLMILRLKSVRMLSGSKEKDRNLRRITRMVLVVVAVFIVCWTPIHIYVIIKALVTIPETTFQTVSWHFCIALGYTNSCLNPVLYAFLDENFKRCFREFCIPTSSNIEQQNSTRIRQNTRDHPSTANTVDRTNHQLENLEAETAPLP

[9] = target: Kappa-type opioid receptor (Homo sapiens, UniProt P41145); assay: Inhibition of human kappa-opioid receptor at 10 uM
Chain of Kappa-type opioid receptor (P41145 whole entry): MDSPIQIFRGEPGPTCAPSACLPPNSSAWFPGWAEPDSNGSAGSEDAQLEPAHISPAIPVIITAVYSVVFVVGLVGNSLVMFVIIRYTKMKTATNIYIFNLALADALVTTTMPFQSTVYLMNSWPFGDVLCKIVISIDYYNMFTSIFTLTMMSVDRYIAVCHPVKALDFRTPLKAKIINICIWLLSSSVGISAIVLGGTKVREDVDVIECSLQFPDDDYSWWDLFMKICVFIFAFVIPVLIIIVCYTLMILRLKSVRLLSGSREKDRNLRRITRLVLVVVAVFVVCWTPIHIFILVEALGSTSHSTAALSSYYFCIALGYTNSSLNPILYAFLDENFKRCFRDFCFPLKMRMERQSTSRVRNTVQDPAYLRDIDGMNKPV

[10] = target: T4, 5-hydroxytryptamine receptor 1A (Homo sapiens, UniProt P08908); assay: Inhibition of human serotonin 5HT-1A receptor at 10 uM
T4 sequence (P08908 whole entry): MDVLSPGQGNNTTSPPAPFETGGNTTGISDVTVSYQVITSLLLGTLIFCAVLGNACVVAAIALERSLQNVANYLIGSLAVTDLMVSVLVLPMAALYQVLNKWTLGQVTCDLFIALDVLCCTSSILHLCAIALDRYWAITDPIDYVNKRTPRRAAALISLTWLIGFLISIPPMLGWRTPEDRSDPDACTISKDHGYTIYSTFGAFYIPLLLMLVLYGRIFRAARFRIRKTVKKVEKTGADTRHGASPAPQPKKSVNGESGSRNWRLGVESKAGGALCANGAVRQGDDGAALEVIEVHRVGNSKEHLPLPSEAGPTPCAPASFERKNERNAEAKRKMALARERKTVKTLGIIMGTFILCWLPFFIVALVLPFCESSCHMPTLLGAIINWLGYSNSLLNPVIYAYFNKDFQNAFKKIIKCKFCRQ

O=c1ccc(CN2CCN([C@H]3CC[C@@](O)(c4cccc(C(F)(F)F)c4)CC3)CC2)c[nH]1
Activity (HEK293 [1]): inactive
inhibition (INH) [2]: Not Active
inhibition (INH) [3]: Not Active
inhibition (INH) [4]: Not Active
Activity (SK-OV-3): Non-Toxic
Activity (HEK293 [5]): Non-Toxic
Activity (T47D): Non-Toxic
inhibition (INH) [6]: Not Active
inhibition (INH) [7]: Not Active
inhibition (INH) [8]: Not Active
inhibition (INH) (Mu-type opioid receptor): Not Active
inhibition (INH) [9]: Not Active
inhibition (INH) [10]: Not Active
